Laboratory results reported in ChEMBL document CHEMBL3112403, “Design, synthesis and evaluation of second generation MurF inhibitors based on a cyanothiophene scaffold” (Eur J Med Chem, 2014).

Legend:
[1] = Inhibition of Escherichia coli MurF ligase using D-Ala-D-Ala as substrate after 15 mins by malachite green assay
Method in brief: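 After 15 min at 37 °C, Biomol reagent was added and phosphate read at 650 nm, in duplicate. RA was taken relative to a 5% DMSO control. IC50 was taken as the concentration giving 50% RA, from seven concentrations.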

[2] = biological target: T1, UDP-N-acetylmuramoyl-tripeptide--D-alanyl-D-alanine ligase (Streptococcus pneumoniae, UniProt Q9ZHC3); test: Inhibition of Streptococcus pneumoniae MurF ligase using D-Ala-D-Ala as substrate after 15 mins by malachite green assay
T1 sequence (Q9ZHC3 whole entry): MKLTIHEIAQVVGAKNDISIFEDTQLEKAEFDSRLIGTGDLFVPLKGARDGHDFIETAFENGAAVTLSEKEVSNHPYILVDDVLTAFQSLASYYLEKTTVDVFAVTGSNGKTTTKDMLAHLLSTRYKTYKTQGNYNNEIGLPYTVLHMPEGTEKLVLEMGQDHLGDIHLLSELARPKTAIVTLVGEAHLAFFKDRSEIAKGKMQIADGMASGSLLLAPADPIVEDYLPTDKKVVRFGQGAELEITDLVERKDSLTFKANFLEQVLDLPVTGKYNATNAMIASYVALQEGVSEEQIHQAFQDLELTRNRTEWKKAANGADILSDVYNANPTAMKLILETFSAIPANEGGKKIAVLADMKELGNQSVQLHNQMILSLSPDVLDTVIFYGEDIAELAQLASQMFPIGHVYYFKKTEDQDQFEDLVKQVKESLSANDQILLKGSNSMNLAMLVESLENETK
Method in brief: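 Purified S. pneumoniae MurF in 50 mM Hepes pH 8.0 with 50 mM MgCl2, 0.005% Triton X-114, 100 µM D-Ala-D-Ala, 50 µM UMtri-L-Lys and 250 µM ATP, with 5% DMSO final. After 15 min at 37 °C, Biomol reagent was added and absorbance read at 650 nm, in duplicate. RA was taken against a 5% DMSO control. IC50 was the 50% RA point from seven concentrations.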

[3] = system: Staphylococcus aureus; test: Antibacterial activity against Staphylococcus aureus SH1000 assessed as growth inhibition by broth microdilution method; format: functional
Method in brief: (§1)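 MICs by broth microdilution in Mueller-Hinton broth following CLSI guidelines.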

[4] = system: Escherichia coli; test: Antibacterial activity against Escherichia coli 1411 assessed as growth inhibition by broth microdilution method in presence of polymyxin B nonapeptide; format: functional
Method in brief: (§2)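 Broth microdilution MIC in Mueller-Hinton broth per CLSI, run with 4 µg/mL polymyxin B nonapeptide to permeabilize the outer membrane.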

[5] = system: Escherichia coli; test: Antibacterial activity against Escherichia coli ES100 harboring tolC deletion mutant assessed as growth inhibition by broth microdilution method; format: functional
Method in brief: (§3)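 MIC by broth microdilution in Mueller-Hinton broth following CLSI guidelines. ES100 is the tolC derivative of AB734, and SM1411 is the acrAB derivative of 1411; both are efflux-deficient E. coli strains. Growth inhibition was read as the minimum inhibitory concentration.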

[6] = system: Escherichia coli; test: Antibacterial activity against Escherichia coli AB734 assessed as growth inhibition by broth microdilution method in presence of polymyxin B nonapeptide; format: functional; method in brief: as §2
[7] = system: Escherichia coli; test: Antibacterial activity against Escherichia coli 1411 assessed as growth inhibition by broth microdilution method; format: functional; method in brief: as §1
[8] = system: Escherichia coli; test: Antibacterial activity against Escherichia coli AB734 assessed as growth inhibition by broth microdilution method; format: functional; method in brief: as §1
[9] = system: Escherichia coli; test: Antibacterial activity against Escherichia coli SM1411 harboring acrAB deletion mutant assessed as growth inhibition by broth microdilution method; format: functional; method in brief: as §3

Compound	IC50 [1] [µM]	IC50 [2] [µM]	MIC [3] [µg/mL]	MIC [4] [µg/mL]	MIC [5] [µg/mL]	MIC [6] [µg/mL]	MIC [7] [µg/mL]	MIC [8] [µg/mL]	MIC [9] [µg/mL]
N#Cc1c(NC(=O)c2cccc(OCn3cc(Cl)cn3)c2)sc2c1CCC2	56	126							
N#Cc1c(NC(=O)c2cc(OCCN)ccc2Cl)sc2c1CCN(Cc1cccc(O)c1)C2	150	119	> 256	64	64	64	128	128	64
N#Cc1c(NC(=O)c2cc(OCCN)ccc2Cl)sc2c1CCN(Cc1ccc(C(=O)O)cc1)C2	336	663	> 256	> 256	> 256	> 256	> 256	> 256	> 256
COC(=O)c1ccc(CN2CCc3c(sc(NC(=O)c4cc(OCCN)ccc4Cl)c3C#N)C2)cc1	88	109	128	64	32	64	> 256	> 256	64
N#Cc1c(NC(=O)c2cc(OCCN)ccc2Cl)sc2c1CCN(Cc1ccc(-n3cnnn3)cc1)C2	83	454	> 256	> 256	> 256	> 256	> 256	> 256	> 256
N#Cc1ccc(CN2CCc3c(sc(NC(=O)c4cc(OCCN)ccc4Cl)c3C#N)C2)cc1	76	107	128	64	32	64	< 256	< 256	64
N#Cc1c(NC(=O)c2cc(OCCCN)ccc2Cl)sc2c1CCCC2	272	128	128	32	32	32	64	64	32
Cl.N#Cc1c(NC(=O)c2cc(OCCNC(=N)N)ccc2Cl)sc2c1CCN(Cc1ccc(O)cc1)C2	25	20	4	16	4	16	64	64	16
Cl.N#Cc1c(NC(=O)c2cc(OCCCNC(=N)N)ccc2Cl)sc2c1CCCC2	102	78	> 256	32	8	32	32	32	16
Cl.N#Cc1c(NC(=O)c2cc(OCCN)ccc2Cl)sc2c1CCCC2	208	170	128	32	32	32	128	128	32
Cl.N#Cc1c(NC(=O)c2cccc(OCCNC(=N)N)c2)sc2c1CCCC2	258	167	64	64	16	> 256	64	64	16
Cl.N#Cc1c(NC(=O)c2cc(OCCNC(=N)N)ccc2Cl)sc2c1CCCC2	56	75	64	8	8	8	16	16	8
COc1ccc(CN2CCc3c(sc(NC(=O)c4cc(OCCNC(=N)N)ccc4Cl)c3C#N)C2)cc1.Cl	78	61	32	32	8	32	32	32	32
N#Cc1c(NC(=O)c2cc(OCCNC(=O)C(F)(F)F)ccc2Cl)sc2c1CCN(Cc1ccc(-n3cnnn3)cc1)C2	152	103	> 256	> 256	64	> 256	> 256	> 256	> 256
Cl.N#Cc1c(NC(=O)c2cc(S(=O)(=O)NCCN)c(Cl)cc2Cl)sc2c1CCCC2	418	219	> 256	128	64	128	> 256	> 256	128
N#Cc1c(NC(=O)c2cc(OCCN)ccc2Cl)sc2c1CCN(Cc1ccccc1)C2	84	51	64	32	16	32	64	64	32
Cl.N#Cc1c(NC(=O)c2cc(OCCNC(=N)N)ccc2Cl)sc2c1CCN(Cc1cccc(O)c1)C2	143	117	32	64	32	64	128	128	64
N#Cc1c(NC(=O)c2cc(OCCN)ccc2Cl)sc2c1CCC(c1ccc(O)cc1)C2 (stereo not given)	81	58	> 256	16	8	16	> 256	> 256	32
